Test results taken from ChEMBL document CHEMBL1135987, “Synthesis of new dihydroindeno[1,2-c]isoquinoline and indenoisoquinolinium chloride topoisomerase I inhibitors having high in vivo anticancer activity in the hollow fiber animal model” (2002).
Each block holds one compound with its values, some of them ahead of it. The source made the active and inactive calls. No cut-off for these calls is given here.

Assays:
[1] = Cytotoxicity in prostate DU-145 cell line.; format: functional; details: Homo sapiens
Summary of the method: (§1)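 NCI screen of roughly 55 human cancer cell lines from diverse tumor origins, tested over 10^-4 to 10^-8 M. GI50 is the concentration giving 50% growth inhibition.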

[2] = Cytotoxicity in renal SN12C cell line.; format: functional; details: Homo sapiens; summary of the method: as §1
[3] = Cytotoxicity in breast MDA-MB-435 cell line.; format: functional; details: Homo sapiens; summary of the method: as §1
[4] = Cytotoxicity in ovarian OVCAR-3 cell line.; format: functional; details: Homo sapiens; summary of the method: as §1
[5] = Cytotoxicity in melanoma UACC-62 cell line.; format: functional; details: Homo sapiens; summary of the method: as §1
[6] = Cytotoxicity in colon HCT116 cell line.; format: functional; details: Homo sapiens, HCT-116; summary of the method: as §1
[7] = Cytotoxicity in lung HOP-62 cell line.; format: functional; details: Homo sapiens; summary of the method: as §1
[8] = tested on: Panel (Carcinoma cell lines); experiment: Mean graph mid point for growth inhibition of all human cancer cell lines tested.; format: functional; parameters: unit: µM
Summary of the method: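 NCI screen of roughly 55 human cancer cell lines, test range 10^-4 to 10^-8 M. Mean graph midpoint is the average GI50 over all cell lines successfully tested. GI50 values below or above the range are set to 10^-8 M or 10^-4 M.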

[9] = target: T1, DNA topoisomerase 1 (Homo sapiens) (UniProt P11387); experiment: DNA topoisomerase I mediated cleavage activity tested up to a concentration of 100 uM; Active or inactive
T1 sequence (whole entry): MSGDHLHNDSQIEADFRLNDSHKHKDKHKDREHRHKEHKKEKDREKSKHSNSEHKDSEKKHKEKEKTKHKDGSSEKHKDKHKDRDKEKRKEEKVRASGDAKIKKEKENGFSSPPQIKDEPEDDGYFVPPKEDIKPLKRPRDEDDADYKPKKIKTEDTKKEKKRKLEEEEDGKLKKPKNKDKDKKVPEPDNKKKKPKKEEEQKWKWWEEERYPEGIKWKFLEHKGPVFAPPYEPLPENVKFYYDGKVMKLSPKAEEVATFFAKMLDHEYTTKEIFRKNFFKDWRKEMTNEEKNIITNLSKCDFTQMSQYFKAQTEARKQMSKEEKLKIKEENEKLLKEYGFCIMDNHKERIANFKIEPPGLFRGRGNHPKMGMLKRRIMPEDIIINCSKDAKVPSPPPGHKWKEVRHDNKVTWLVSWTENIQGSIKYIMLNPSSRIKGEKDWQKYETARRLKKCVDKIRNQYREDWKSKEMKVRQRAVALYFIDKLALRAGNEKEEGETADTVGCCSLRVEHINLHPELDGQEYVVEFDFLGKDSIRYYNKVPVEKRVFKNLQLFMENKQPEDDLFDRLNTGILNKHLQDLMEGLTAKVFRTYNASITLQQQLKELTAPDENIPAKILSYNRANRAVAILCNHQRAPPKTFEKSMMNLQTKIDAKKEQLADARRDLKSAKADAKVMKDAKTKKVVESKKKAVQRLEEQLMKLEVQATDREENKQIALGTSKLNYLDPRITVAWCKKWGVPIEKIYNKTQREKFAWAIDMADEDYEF
Summary of the method: (§2)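 Baculovirus-expressed human recombinant top1 was incubated with a 161 bp PvuII/HindIII fragment of pBluescript SK(-), 3'-end-labeled at the HindIII site with [α-32P]-dCTP (about 50 000 dpm per reaction), and drug up to 100 μM, for 30 min at 22 °C. Reactions were stopped with 0.5% SDS final. Products ran on denaturing 16% polyacrylamide/7 M urea gels at 51 °C. Cleavage was scored semiquantitatively (+, ++, +++) against the parent lead.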

[10] = Cytotoxicity in CNS SF-539 cell line.; format: functional; details: Homo sapiens; summary of the method: as §1
[11] = target: T1, DNA topoisomerase 1 (Homo sapiens); experiment: DNA topoisomerase I mediated cleavage activity tested up to a concentration of 100 uM; Greater activity than compound 1; summary of the method: as §2
[12] = target: T1, DNA topoisomerase 1 (Homo sapiens); experiment: DNA topoisomerase I mediated cleavage activity tested up to a concentration of 100 uM; week activity; summary of the method: as §2
[13] = target: T1, DNA topoisomerase 1 (Homo sapiens); experiment: DNA topoisomerase I mediated cleavage activity tested up to a concentration of 100 uM; Same activity as compound 1; summary of the method: as §2
[14] = target: T1, DNA topoisomerase 1 (Homo sapiens); experiment: DNA topoisomerase I mediated cleavage activity tested up to a concentration of 100 uM; summary of the method: as §2

Compound: CCOC(=O)CCCN1C(=O)c2cc(OC)c(OC)cc2[C@H]2C(=O)c3cc4c(cc3[C@H]21)OCO4
GI50 [1]: 3070 nM
GI50 [2]: 2070 nM
GI50 [3]: 16500 nM
GI50 [4]: 22000 nM
GI50 [5]: 3040 nM
GI50 [6]: 1810 nM
GI50 [7]: 2220 nM
MGM [8]: 7.76

Activity [9]: inactive
Compound: CCN1C(=O)c2cc(OC)c(OC)cc2[C@H]2C(=O)c3cc4c(cc3[C@H]21)OCO4
MGM [8]: 0.81

Compound: COC(=O)CCCN1C(=O)c2cc(OC)c(OC)cc2[C@H]2C(=O)c3cc4c(cc3[C@H]21)OCO4
GI50 [1]: 630 nM
GI50 [2]: 240 nM
GI50 [3]: 2890 nM
GI50 [4]: 2430 nM
GI50 [10]: 710 nM
GI50 [5]: 530 nM
GI50 [6]: 340 nM
GI50 [7]: 820 nM
MGM [8]: 1.48

Activity [11]: Greater activity than compound 1
Compound: CCC[n+]1cc2cc(OC)c(OC)cc2c2c1-c1cc3c(cc1C2)OCO3.[Cl-]
GI50 [1]: 10500 nM
GI50 [2]: 640 nM
GI50 [3]: 3370 nM
GI50 [4]: 1000 nM
GI50 [10]: 1080 nM
GI50 [5]: 2190 nM
GI50 [6]: 3550 nM
GI50 [7]: 3980 nM
MGM [8]: 4.1

Compound: CCCCN1C(=O)c2cc(OC)c(OC)cc2[C@H]2C(=O)c3cc4c(cc3[C@H]21)OCO4
GI50 [3]: 1600 nM
GI50 [4]: 1400 nM
GI50 [10]: 320 nM
GI50 [5]: 610 nM
GI50 [6]: 110 nM
GI50 [7]: 450 nM
MGM [8]: 2.14

Compound: COc1cc2c(cc1OC)[C@H]1C(=O)c3cc4c(cc3[C@H]1N(CC#N)C2=O)OCO4
GI50 [1]: 850 nM
GI50 [2]: 410 nM
GI50 [3]: 9040 nM
GI50 [4]: 2020 nM
GI50 [10]: 2120 nM
GI50 [5]: 1730 nM
GI50 [6]: 600 nM
GI50 [7]: 5420 nM
MGM [8]: 3.28

Activity [12]: week activity
Compound: COc1cc2c(cc1OC)[C@H]1C(=O)c3cc4c(cc3[C@H]1N(CCCN=[N+]=[N-])C2=O)OCO4
GI50 [1]: 330 nM
GI50 [2]: 250 nM
GI50 [3]: 1270 nM
GI50 [4]: 1270 nM
GI50 [10]: 330 nM
GI50 [5]: 290 nM
GI50 [6]: 400 nM
GI50 [7]: 360 nM
MGM [8]: 0.69

Compound: COc1cc2c(cc1OC)[C@H]1C(=O)c3c(ccc4ccccc34)[C@H]1N(CCCBr)C2=O
GI50 [1]: 2460 nM
GI50 [2]: 2350 nM
GI50 [3]: 2250 nM
GI50 [4]: 1970 nM
GI50 [5]: 2390 nM
GI50 [6]: 4020 nM
GI50 [7]: 1440 nM
MGM [8]: 2.95

Compound: COc1cc2c(cc1OC)[C@H]1C(=O)c3cc4c(cc3[C@H]1N(CCCCl)C2=O)OCO4
GI50 [1]: 30 nM
GI50 [2]: 20 nM
GI50 [3]: 330 nM
GI50 [4]: 360 nM
GI50 [10]: 20 nM
GI50 [5]: 20 nM
GI50 [6]: 160 nM
GI50 [7]: 80 nM
MGM [8]: 0.11

Activity [13]: Same activity as compound 1
Compound: COc1cc2c(cc1OC)[C@H]1C(=O)c3cc4c(cc3[C@H]1N(CCCBr)C2=O)OCO4
GI50 [1]: 30 nM
GI50 [2]: 30 nM
GI50 [3]: 150 nM
GI50 [4]: 400 nM
GI50 [10]: 40 nM
GI50 [5]: 50 nM
GI50 [6]: 70 nM
GI50 [7]: 120 nM
MGM [8]: 0.12

Compound: COc1cc2c(cc1OC)[C@H]1C(=O)c3c(ccc4ccccc34)[C@H]1N(CCCCl)C2=O
GI50 [1]: 5490 nM
GI50 [2]: 11600 nM
GI50 [3]: 2480 nM
GI50 [4]: 1930 nM
GI50 [10]: 14700 nM
GI50 [5]: 3730 nM
GI50 [6]: 6520 nM
GI50 [7]: 2760 nM
MGM [8]: 4.22

Compound: COc1cc2c(cc1OC)[C@H]1C(=O)c3cc4c(cc3[C@H]1N(Cc1ccccc1)C2=O)OCO4
GI50 [1]: 550 nM
GI50 [2]: 390 nM
GI50 [4]: 7170 nM
GI50 [10]: 380 nM
GI50 [5]: 1840 nM
GI50 [6]: 540 nM
GI50 [7]: 2930 nM
MGM [8]: 1.18

Compound: CCCN1Cc2cc(OC)c(OC)cc2[C@@H]2[C@H]1c1cc3c(cc1[C@@H]2O)OCO3
GI50 [1]: 33900 nM
GI50 [3]: 5800 nM
GI50 [4]: 6300 nM
GI50 [10]: 21700 nM
GI50 [5]: 18700 nM
GI50 [6]: 17800 nM
GI50 [7]: 16000 nM
MGM [8]: 20.9

Activity [11]: Greater activity than compound 1
Compound: CCCC[n+]1cc2cc(OC)c(OC)cc2c2c1-c1cc3c(cc1C2)OCO3.[Cl-]
GI50 [1]: 2690 nM
GI50 [2]: 430 nM
GI50 [3]: 1370 nM
GI50 [4]: 280 nM
GI50 [10]: 2160 nM
GI50 [5]: 510 nM
GI50 [6]: 1580 nM
GI50 [7]: 3060 nM
MGM [8]: 1.31

Activity [13]: Same activity as compound 1
Compound: COc1cc2c3c(n(C)c(=O)c2cc1OC)-c1cc2c(cc1C3=O)OCO2
MGM [8]: 20

Compound: COc1cc2c(cc1OC)[C@H]1C(=O)c3cc4c(cc3[C@H]1N(CC(F)(F)F)C2=O)OCO4
GI50 [1]: 7500 nM
GI50 [2]: 7870 nM
GI50 [3]: 7600 nM
GI50 [4]: 7960 nM
GI50 [10]: 7630 nM
GI50 [5]: 4120 nM
GI50 [6]: 14400 nM
GI50 [7]: 34000 nM
MGM [8]: 6.6

Compound: CCCN1C(=O)c2cc(OC)c(OC)cc2[C@H]2C(=O)c3cc4c(cc3[C@H]21)OCO4
GI50 [1]: 310 nM
GI50 [2]: 430 nM
GI50 [3]: 1100 nM
GI50 [4]: 920 nM
GI50 [10]: 440 nM
GI50 [5]: 260 nM
GI50 [6]: 390 nM
GI50 [7]: 590 nM
MGM [8]: 0.69

Activity [14]: 0
Compound: C=CCN1C(=O)c2cc(OC)c(OC)cc2[C@H]2C(=O)c3cc4c(cc3[C@H]21)OCO4
MGM [8]: 0.98

Compound: C/C=C(/C=O)CCN1C(=O)c2cc(OC)c(OC)cc2[C@H]2C(=O)c3cc4c(cc3[C@H]21)OCO4
GI50 [1]: 220 nM
GI50 [2]: 140 nM
GI50 [3]: 4460 nM
GI50 [4]: 7120 nM
GI50 [10]: 210 nM
GI50 [5]: 150 nM
GI50 [6]: 250 nM
GI50 [7]: 300 nM
MGM [8]: 0.95

Activity [13]: Same activity as compound 1
Compound: CC[n+]1cc2cc(OC)c(OC)cc2c2c1-c1cc3c(cc1C2)OCO3.[Cl-]
MGM [8]: 13
